Results taken from ChEMBL document CHEMBL2417509, “Synthesis and biological evaluation of prodigiosene conjugates of porphyrin, estrone and 4-hydroxytamoxifen” (2013).

Assays:
Assay type in all cases: functional
TK-10 = assay: Cytotoxicity against human TK10 cells after 2 days by sulforhodamine B assay; details: TK-10, 48 h
Method in brief: (§1)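 NCI DTP NCI60 multi-dose screen (59 human tumour lines available). Cells exposed to compound over a 5-log mol/L concentration range for 2 days, then fixed and stained with sulphorhodamine B, with optical density read. Growth inhibition calculated relative to time-zero cells and untreated cells, giving GI50 (half-maximal growth inhibition concentration). Average of two replicates.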

SN12C = assay: Cytotoxicity against human SN12C cells after 2 days by sulforhodamine B assay; details: 48 h
Method in brief: (§2)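 NCI60 multi-dose screen, 59 human tumour lines available. Cells exposed to compound across a 5-log mol/L concentration range for 2 days, then fixed and stained with sulphorhodamine B, optical density read. Growth inhibition calculated against time-zero control and untreated cells. GI50 derived from the dose series, average of two replicates.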

CAKI-1 = assay: Cytotoxicity against human CAKI-1 cells after 2 days by sulforhodamine B assay; details: CAKI-1, 48 h; method in brief: as §2
ACHN = assay: Cytotoxicity against human ACHN cells after 2 days by sulforhodamine B assay; details: 48 h; method in brief: as §2
A498 = assay: Cytotoxicity against human A498 cells after 2 days by sulforhodamine B assay; details: A498, 48 h; method in brief: as §2
786-0 = assay: Cytotoxicity against human 786-0 cells after 2 days by sulforhodamine B assay; details: 786-0, 48 h; method in brief: as §2
SK-OV-3 = assay: Cytotoxicity against human SKOV3 cells after 2 days by sulforhodamine B assay; details: SK-OV-3, 48 h; method in brief: as §2
OVCAR-8 = assay: Cytotoxicity against human OVCAR8 cells after 2 days by sulforhodamine B assay; details: OVCAR-8, 48 h; method in brief: as §2
[1] = Cytotoxicity against human NCI-ADR-RES cells after 2 days by sulforhodamine B assay; details: 48 h; method in brief: as §2
OVCAR-4 = assay: Cytotoxicity against human OVCAR4 cells after 2 days by sulforhodamine B assay; details: OVCAR-4, 48 h; method in brief: as §2
OVCAR-3 = assay: Cytotoxicity against human OVCAR3 cells after 2 days by sulforhodamine B assay; details: OVCAR-3, 48 h; method in brief: as §2
IGROV-1 = assay: Cytotoxicity against human IGROV1 cells after 2 days by sulforhodamine B assay; details: IGROV-1, 48 h; method in brief: as §2
UACC-62 = assay: Cytotoxicity against human UACC62 cells after 2 days by sulforhodamine B assay; details: UACC-62, 48 h; method in brief: as §1
UACC-257 = assay: Cytotoxicity against human UACC257 cells after 2 days by sulforhodamine B assay; details: UACC-257, 48 h; method in brief: as §1
SK-MEL-5 = assay: Cytotoxicity against human SK-MEL-5 cells after 2 days by sulforhodamine B assay; details: SK-MEL-5, 48 h; method in brief: as §2
SK-MEL-28 = assay: Cytotoxicity against human SK-MEL-28 cells after 2 days by sulforhodamine B assay; details: SK-MEL-28, 48 h; method in brief: as §2
M14 = assay: Cytotoxicity against human M14 cells after 2 days by sulforhodamine B assay; details: M14, 48 h; method in brief: as §2
LOX IMVI = assay: Cytotoxicity against human LOXIMVI cells after 2 days by sulforhodamine B assay; details: 48 h; method in brief: as §2
U-251 = assay: Cytotoxicity against human U251 cells after 2 days by sulforhodamine B assay; details: U-251, 48 h; method in brief: as §1
SNB-75 = assay: Cytotoxicity against human SNB75 cells after 2 days by sulforhodamine B assay; details: SNB-75, 48 h; method in brief: as §1
SNB-19 = assay: Cytotoxicity against human SNB19 cells after 2 days by sulforhodamine B assay; details: SNB-19, 48 h; method in brief: as §1
SF-295 = assay: Cytotoxicity against human SF295 cells after 2 days by sulforhodamine B assay; details: SF-295, 48 h; method in brief: as §2
SW-620 = assay: Cytotoxicity against human SW620 cells after 2 days by sulforhodamine B assay; details: SW-620, 48 h; method in brief: as §1
KM12 = assay: Cytotoxicity against human KM12 cells after 2 days by sulforhodamine B assay; details: KM12, 48 h; method in brief: as §2
HT-29 = assay: Cytotoxicity against human HT-29 cells after 2 days by sulforhodamine B assay; details: HT-29, 48 h; method in brief: as §2
NCI-H522 = assay: Cytotoxicity against human NCI-H522 cells after 2 days by sulforhodamine B assay; details: NCI-H522, 48 h; method in brief: as §2
COLO 205 = assay: Cytotoxicity against human COLO205 cells after 2 days by sulforhodamine B assay; details: COLO 205, 48 h; method in brief: as §2
HOP-62 = assay: Cytotoxicity against human HOP62 cells after 2 days by sulforhodamine B assay; details: HOP-62, 48 h; method in brief: as §2
SR = assay: Cytotoxicity against human SR cells after 2 days by sulforhodamine B assay; details: 48 h; method in brief: as §1
T47D = assay: Cytotoxicity against human T47D cells after 2 days by sulforhodamine B assay; details: 48 h; method in brief: as §1
UO-31 = assay: Cytotoxicity against human UO31 cells after 2 days by sulforhodamine B assay; details: UO-31, 48 h; method in brief: as §1
[2] = read-out: LC50 (the source's name)

CCC(=C(c1ccc(OCCN(C)C)cc1)c1ccc(OC(=O)CCCCC(=O)C2=C(C)/C(=C/c3[nH]c(-c4ccc[nH]4)cc3OC)N=C2C)cc1)c1ccccc1
GI50 (TK-10): 12.9 µM
LC50 (TK-10): 50.1 µM
TGI (TK-10): 25.1 µM
GI50 (SN12C): 5.37 µM
TGI (SN12C): 21.4 µM
CC50 (SN12C; [2]): 56.2 µM
GI50 (CAKI-1): 6.31 µM
LC50 (concentration killing 50% of the cells present at time zero) (CAKI-1): > 100 µM
TGI (CAKI-1): 36.3 µM
GI50 (ACHN): 4.79 µM
LC50 (concentration killing 50% of cells) (ACHN): 77.6 µM
TGI (ACHN): 22.9 µM
GI50 (A498): 12.9 µM
LC50 (A498): 53.7 µM
TGI (A498): 26.3 µM
GI50 (786-0): 4.79 µM
LC50 (concentration killing 50% of cells) (786-0): 52.5 µM
TGI (786-0): 19 µM
GI50 (SK-OV-3): 14.1 µM
LC50 (concentration killing 50% of starting cells) (SK-OV-3): 52.5 µM
TGI (SK-OV-3): 26.9 µM
GI50 (OVCAR-8): 6.61 µM
LC50 (OVCAR-8): 47.9 µM
TGI (OVCAR-8): 19.9 µM
GI50 [1]: 12.6 µM
TGI [1]: 46.8 µM
CC50 [1, 2]: > 100 µM
GI50 (OVCAR-4): 4.37 µM
LC50 (concentration killing 50% of cells) (OVCAR-4): 70.8 µM
TGI (OVCAR-4): 22.4 µM
GI50 (OVCAR-3): 11.7 µM
LC50 (OVCAR-3): 63.1 µM
TGI (OVCAR-3): 26.9 µM
GI50 (IGROV-1): 13.2 µM
LC50 (IGROV-1): > 100 µM
TGI (IGROV-1): 45.7 µM
GI50 (UACC-62): 4.9 µM
TGI (UACC-62): 17.8 µM
CC50 (UACC-62; [2]): 45.7 µM
GI50 (UACC-257): 12 µM
TGI (UACC-257): 28.8 µM
CC50 (UACC-257; [2]): 69.2 µM
GI50 (SK-MEL-5): 1.62 µM
LC50 (concentration killing 50% of cells) (SK-MEL-5): 6.03 µM
TGI (SK-MEL-5): 3.09 µM
GI50 (SK-MEL-28): 11.5 µM
LC50 (SK-MEL-28): 49 µM
TGI (SK-MEL-28): 24 µM
GI50 (M14): 1.82 µM
TGI (M14): 3.98 µM
CC50 (M14; [2]): 8.71 µM
GI50 (LOX IMVI): 2.04 µM
LC50 (LOX IMVI): 43.6 µM
TGI (LOX IMVI): 5.13 µM
GI50 (U-251): 7.76 µM
LC50 (U-251): > 100 µM
TGI (U-251): 30.2 µM
GI50 (SNB-75): 5.25 µM
LC50 (concentration killing 50% of starting cells) (SNB-75): 44.7 µM
TGI (SNB-75): 18.2 µM
GI50 (SNB-19): 8.13 µM
TGI (SNB-19): 23.4 µM
CC50 (SNB-19; [2]): 56.2 µM
GI50 (SF-295): 7.24 µM
LC50 (SF-295): 45.7 µM
TGI (SF-295): 20.4 µM
GI50 (SW-620): 3.16 µM
LC50 (concentration killing 50% of cells) (SW-620): 34.7 µM
TGI (SW-620): 11.5 µM
GI50 (KM12): 3.72 µM
LC50 (KM12): 46.8 µM
TGI (KM12): 14.4 µM
GI50 (HT-29): 3.02 µM
LC50 (HT-29): 74.1 µM
TGI (HT-29): 14.8 µM
GI50 (NCI-H522): 3.55 µM
LC50 (NCI-H522): 43.6 µM
TGI (NCI-H522): 14.4 µM
GI50 (COLO 205): 10.7 µM
LC50 (concentration killing 50% of cells) (COLO 205): 50.1 µM
TGI (COLO 205): 22.9 µM
GI50 (HOP-62): 12.3 µM
TGI (HOP-62): 24.5 µM
CC50 (HOP-62; [2]): 50.1 µM
GI50 (SR): 3.02 µM
LC50 (concentration giving 50% net cell kill) (SR): > 100 µM
TGI (SR): 20.9 µM
GI50 (T47D): 1.38 µM
LC50 (concentration killing 50% of cells) (T47D): 39.8 µM
TGI (T47D): 6.03 µM
GI50 (UO-31): 2.82 µM
LC50 (UO-31): 87.1 µM
TGI (UO-31): 21.4 µM
